Legend:
[1] = target: Phosphatidylinositol 5-phosphate 4-kinase type-2 gamma (Homo sapiens) (UniProt Q8TBX8); experiment: Binding affinity to wild-type human partial length PIP5K2C (M1 to A421 residues) expressed in mammalian expression system assessed as residual binding level at 1 uM by Kinomescan method relative to control
[2] = system: Hepatocyte growth factor receptor (Homo sapiens), P08581 [Y1235D]; experiment: Binding affinity to human partial length MET Y1235D mutant (D1010 to S1367 residues) expressed in bacterial expression system assessed as residual binding level at 1 uM by Kinomescan method relative to control
How it was run: (§1)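 KinomeScan active site-directed competition binding panel (468 kinases), compound tested at 1 μM. Result expressed as remaining kinase signal versus DMSO control (percent of control).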

[3] = target: Serine/threonine-protein kinase PLK3 (Homo sapiens) (UniProt Q9H4B4); experiment: Binding affinity to wild-type human partial length PLK3 (A42 to L334 residues) expressed in mammalian expression system assessed as residual binding level at 1 uM by Kinomescan method relative to control
[4] = target: Serine/threonine-protein kinase MRCK gamma (Homo sapiens) (UniProt Q6DT37); experiment: Binding affinity to wild-type human partial length DMPK2 (S46 to S408 residues) expressed in bacterial expression system assessed as residual binding level at 1 uM by Kinomescan method relative to control
[5] = target: Transient receptor potential cation channel subfamily M member 6 (Homo sapiens) (UniProt Q9BX84); experiment: Binding affinity to wild-type human partial length TRPM6 (Q1723 to I1998 residues) expressed in mammalian expression system assessed as residual binding level at 1 uM by Kinomescan method relative to control
How it was run: (§2)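 Active site-directed competition binding panel (KinomeScan, 468 kinases). Test compound at 1 μM. Read-out is kinase binding remaining versus DMSO control, expressed as percent of control. Scores above 35% are treated as weak binding.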

[6] = target: Calcium/calmodulin-dependent protein kinase type 1D (Homo sapiens) (UniProt Q8IU85); experiment: Binding affinity to wild-type human partial length CAMK1D (M1 to K299 residues) expressed in bacterial expression system assessed as residual binding level at 1 uM by Kinomescan method relative to control
Calcium/calmodulin-dependent protein kinase type 1D (Homo sapiens), sequence (Q8IU85 whole entry, looked up, the tested form may be a part, canonical isoform): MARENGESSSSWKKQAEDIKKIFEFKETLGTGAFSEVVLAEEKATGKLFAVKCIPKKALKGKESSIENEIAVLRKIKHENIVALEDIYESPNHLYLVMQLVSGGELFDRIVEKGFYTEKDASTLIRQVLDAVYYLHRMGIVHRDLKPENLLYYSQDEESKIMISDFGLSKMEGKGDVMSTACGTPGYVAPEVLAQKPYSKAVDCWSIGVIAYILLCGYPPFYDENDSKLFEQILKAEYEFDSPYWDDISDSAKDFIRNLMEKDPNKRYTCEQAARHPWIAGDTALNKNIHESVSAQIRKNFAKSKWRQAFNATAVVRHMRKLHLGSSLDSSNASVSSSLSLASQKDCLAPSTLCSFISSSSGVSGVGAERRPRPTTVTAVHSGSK

[7] = system: Phosphatidylinositol 4,5-bisphosphate 3-kinase catalytic subunit alpha isoform (Homo sapiens), P42336 [H1047L]; experiment: Binding affinity to human partial length PIK3CA H1047L mutant (R108 to N1068 residues) expressed in mammalian expression system assessed as residual binding level at 1 uM by Kinomescan method relative to control; how it was run: as §1
[8] = target: Mitogen-activated protein kinase kinase kinase 19 (Homo sapiens) (UniProt Q56UN5); experiment: Binding affinity to wild-type human partial length YSK4 (T1019 to H1328 residues) expressed in mammalian expression system assessed as residual binding level at 1 uM by Kinomescan method relative to control; how it was run: as §2
[9] = target: Myosin light chain kinase (Homo sapiens) (UniProt Q32MK0); experiment: Binding affinity to wild-type human partial length MLCK (D488 to K800 residues) expressed in bacterial expression system assessed as residual binding level at 1 uM by Kinomescan method relative to control
[10] = target: Phosphatidylinositol 4,5-bisphosphate 3-kinase catalytic subunit alpha isoform (Homo sapiens) (UniProt P42336); experiment: Binding affinity to wild-type human partial length PIK3CA (R108 to N1068 residues) expressed in mammalian expression system assessed as residual binding level at 1 uM by Kinomescan method relative to control
Phosphatidylinositol 4,5-bisphosphate 3-kinase catalytic subunit alpha isoform (Homo sapiens), sequence (P42336 whole entry, the tested form may be a part, canonical isoform): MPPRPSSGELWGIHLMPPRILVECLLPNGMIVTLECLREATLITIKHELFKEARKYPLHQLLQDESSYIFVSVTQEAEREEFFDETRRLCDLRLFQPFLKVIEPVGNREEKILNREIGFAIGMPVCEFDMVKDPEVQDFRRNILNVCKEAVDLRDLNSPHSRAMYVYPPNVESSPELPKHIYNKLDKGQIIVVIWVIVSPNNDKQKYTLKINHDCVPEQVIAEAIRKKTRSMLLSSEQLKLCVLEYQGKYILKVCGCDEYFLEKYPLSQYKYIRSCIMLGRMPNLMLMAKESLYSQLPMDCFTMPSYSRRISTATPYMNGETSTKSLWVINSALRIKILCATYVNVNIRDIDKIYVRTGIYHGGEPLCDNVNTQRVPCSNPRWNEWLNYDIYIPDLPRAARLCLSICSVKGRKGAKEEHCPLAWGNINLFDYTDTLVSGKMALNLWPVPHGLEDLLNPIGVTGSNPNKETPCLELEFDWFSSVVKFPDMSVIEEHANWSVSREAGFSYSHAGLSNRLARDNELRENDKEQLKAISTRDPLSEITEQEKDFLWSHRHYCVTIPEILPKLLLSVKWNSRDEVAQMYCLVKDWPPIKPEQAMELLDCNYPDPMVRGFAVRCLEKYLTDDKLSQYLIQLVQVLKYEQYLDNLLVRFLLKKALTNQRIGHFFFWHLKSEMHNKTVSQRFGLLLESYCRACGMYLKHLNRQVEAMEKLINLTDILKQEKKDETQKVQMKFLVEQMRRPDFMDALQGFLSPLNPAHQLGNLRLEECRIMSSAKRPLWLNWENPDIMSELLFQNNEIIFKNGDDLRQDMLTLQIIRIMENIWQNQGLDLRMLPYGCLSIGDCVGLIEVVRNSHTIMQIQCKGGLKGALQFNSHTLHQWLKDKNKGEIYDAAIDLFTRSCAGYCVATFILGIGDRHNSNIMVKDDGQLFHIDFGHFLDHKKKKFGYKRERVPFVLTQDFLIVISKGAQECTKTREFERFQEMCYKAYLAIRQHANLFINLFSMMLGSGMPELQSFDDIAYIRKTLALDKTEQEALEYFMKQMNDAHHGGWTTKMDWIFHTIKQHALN

[11] = target: LIM domain kinase 1 (Homo sapiens) (UniProt P53667); experiment: Binding affinity to wild-type human full length LIMK1 (M1 to D647 residues) expressed in bacterial expression system assessed as residual binding level at 1 uM by Kinomescan method relative to control
How it was run: (§3)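 Active-site-directed KinomeScan competition binding panel covering 468 kinases, compound tested at 1 μM. Each readout is the kinase signal remaining with compound, expressed as a percentage of the DMSO control. […]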

[12] = target: Inhibitor of nuclear factor kappa-B kinase subunit epsilon (Homo sapiens) (UniProt Q14164); experiment: Binding affinity to wild-type human full length IKK-epsilon (M1 to V716 residues) expressed in mammalian expression system assessed as residual binding level at 1 uM by Kinomescan method relative to control; how it was run: as §3
Inhibitor of nuclear factor kappa-B kinase subunit epsilon (Homo sapiens), sequence (Q14164 whole entry, the tested form may be a part): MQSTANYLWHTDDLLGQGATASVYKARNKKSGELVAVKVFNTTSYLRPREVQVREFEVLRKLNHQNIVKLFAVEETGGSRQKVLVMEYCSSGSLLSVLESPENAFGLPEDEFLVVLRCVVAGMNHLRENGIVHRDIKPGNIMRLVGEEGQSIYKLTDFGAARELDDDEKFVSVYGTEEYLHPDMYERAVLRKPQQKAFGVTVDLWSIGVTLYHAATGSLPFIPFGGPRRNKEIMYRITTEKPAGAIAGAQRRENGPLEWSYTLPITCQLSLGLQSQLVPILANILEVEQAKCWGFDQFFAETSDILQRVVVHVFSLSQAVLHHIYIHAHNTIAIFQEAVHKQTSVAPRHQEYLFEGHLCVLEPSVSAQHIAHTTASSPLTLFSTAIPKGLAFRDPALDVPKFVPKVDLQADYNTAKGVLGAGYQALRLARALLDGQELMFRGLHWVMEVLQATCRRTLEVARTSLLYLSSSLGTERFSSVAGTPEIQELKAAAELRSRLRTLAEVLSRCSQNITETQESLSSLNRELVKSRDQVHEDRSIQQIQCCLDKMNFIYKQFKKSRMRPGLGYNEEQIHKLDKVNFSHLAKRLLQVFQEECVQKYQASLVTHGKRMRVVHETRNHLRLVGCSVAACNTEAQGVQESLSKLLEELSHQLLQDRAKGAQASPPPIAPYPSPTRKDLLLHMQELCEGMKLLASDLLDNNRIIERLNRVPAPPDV

[13] = target: Homeodomain-interacting protein kinase 4 (Homo sapiens) (UniProt Q8NE63); experiment: Binding affinity to wild-type human partial length HIPK4 (M1 to V384 residues) expressed in bacterial expression system assessed as residual binding level at 1 uM by Kinomescan method relative to control
Homeodomain-interacting protein kinase 4 (Homo sapiens), sequence (Q8NE63 whole entry, the tested form may be a part): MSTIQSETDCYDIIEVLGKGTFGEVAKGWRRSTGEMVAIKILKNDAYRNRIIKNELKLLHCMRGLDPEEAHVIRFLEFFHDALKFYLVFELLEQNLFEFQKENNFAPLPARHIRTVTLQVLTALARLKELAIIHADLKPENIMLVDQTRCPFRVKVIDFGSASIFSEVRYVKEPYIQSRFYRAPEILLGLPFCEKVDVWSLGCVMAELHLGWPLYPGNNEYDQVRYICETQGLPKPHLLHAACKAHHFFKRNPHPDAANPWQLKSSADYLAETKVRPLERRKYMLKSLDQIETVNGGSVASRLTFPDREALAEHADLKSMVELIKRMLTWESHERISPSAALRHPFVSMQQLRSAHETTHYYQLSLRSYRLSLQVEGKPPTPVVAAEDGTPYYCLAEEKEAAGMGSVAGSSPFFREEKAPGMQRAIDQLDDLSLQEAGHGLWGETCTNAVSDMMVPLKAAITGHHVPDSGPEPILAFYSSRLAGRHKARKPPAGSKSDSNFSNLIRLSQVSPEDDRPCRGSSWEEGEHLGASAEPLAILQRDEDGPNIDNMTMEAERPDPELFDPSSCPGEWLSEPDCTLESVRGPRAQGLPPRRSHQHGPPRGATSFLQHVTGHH

[14] = target: Activin receptor type-1 (Homo sapiens) (UniProt Q04771); experiment: Binding affinity to wild-type human ACVR1 (C188 to C509 residues) expressed in bacterial expression system assessed as residual binding level at 1 uM by Kinomescan method relative to control; how it was run: as §3
[15] = system: Epidermal growth factor receptor (Homo sapiens), P00533 [L861Q]; experiment: Binding affinity to human partial length EGFR L861Q mutant (R669 to V1011 residues) expressed in bacterial expression system assessed as residual binding level at 1 uM by Kinomescan method relative to control; how it was run: as §1
[16] = system: Tyrosine-protein kinase ABL1 (Homo sapiens), P00519 [Y253F]; experiment: Binding affinity to human phosphorylated ABL1 Y253F mutant (S229 to K512 residues) expressed in mammalian expression system assessed as residual binding level at 1 uM by Kinomescan method relative to control; how it was run: as §3
[17] = target: Activin receptor type-2B (Homo sapiens) (UniProt Q13705); experiment: Binding affinity to wild-type human ACVR2B (H169 to D504 residues) expressed in bacterial expression system assessed as residual binding level at 1 uM by Kinomescan method relative to control; how it was run: as §3
[18] = target: Cyclin-dependent kinase 11B (Homo sapiens) (UniProt P21127); experiment: Binding affinity to wild-type human partial length CDC2L1 (P353 to G692 residues) expressed in bacterial expression system assessed as residual binding level at 1 uM by Kinomescan method relative to control
Cyclin-dependent kinase 11B (Homo sapiens), sequence (P21127 whole entry, the tested form may be a part): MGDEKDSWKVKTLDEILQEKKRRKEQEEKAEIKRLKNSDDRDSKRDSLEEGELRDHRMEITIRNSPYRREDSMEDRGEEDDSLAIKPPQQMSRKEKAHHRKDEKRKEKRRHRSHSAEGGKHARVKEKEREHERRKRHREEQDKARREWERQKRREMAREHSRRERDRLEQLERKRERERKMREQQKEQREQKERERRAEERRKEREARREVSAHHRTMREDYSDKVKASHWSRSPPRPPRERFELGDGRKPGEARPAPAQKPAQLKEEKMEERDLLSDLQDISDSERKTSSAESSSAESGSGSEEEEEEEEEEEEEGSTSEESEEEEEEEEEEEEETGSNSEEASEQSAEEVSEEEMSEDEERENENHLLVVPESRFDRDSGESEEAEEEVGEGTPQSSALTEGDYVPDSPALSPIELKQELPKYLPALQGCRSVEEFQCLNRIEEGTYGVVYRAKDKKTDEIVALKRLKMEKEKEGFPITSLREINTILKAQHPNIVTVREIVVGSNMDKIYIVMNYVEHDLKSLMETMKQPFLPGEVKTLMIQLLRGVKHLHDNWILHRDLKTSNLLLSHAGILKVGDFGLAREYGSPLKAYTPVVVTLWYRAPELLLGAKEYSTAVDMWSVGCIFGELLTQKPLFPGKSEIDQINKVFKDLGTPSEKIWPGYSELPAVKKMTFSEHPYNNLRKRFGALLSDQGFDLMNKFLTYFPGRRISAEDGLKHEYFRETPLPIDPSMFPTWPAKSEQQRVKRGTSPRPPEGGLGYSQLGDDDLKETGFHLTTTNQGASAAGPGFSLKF

[19] = target: Ephrin type-A receptor 3 (Homo sapiens) (UniProt P29320); experiment: Binding affinity to wild-type human partial length EPHA3 (D604 to K889 residues) expressed in bacterial expression system assessed as residual binding level at 1 uM by Kinomescan method relative to control
How it was run: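 Active-site-directed competition binding panel of 468 kinases (KinomeScan), compound at 1 μM. The read-out is kinase remaining bound, given as a percentage of the DMSO control. […]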

[20] = target: Serine/threonine-protein kinase WNK2 (Homo sapiens) (UniProt Q9Y3S1); experiment: Binding affinity to wild-type human partial length WNK2 (V47 to D482 residues) expressed in mammalian expression system assessed as residual binding level at 1 uM by Kinomescan method relative to control; how it was run: as §2
[21] = target: Tyrosine-protein kinase receptor UFO (Homo sapiens) (UniProt P30530); experiment: Binding affinity to wild-type human partial length AXL (R497 to Y821 residues) expressed in bacterial expression system assessed as residual binding level at 1 uM by Kinomescan method relative to control
Tyrosine-protein kinase receptor UFO (Homo sapiens), sequence (P30530 whole entry, the tested form may be a part): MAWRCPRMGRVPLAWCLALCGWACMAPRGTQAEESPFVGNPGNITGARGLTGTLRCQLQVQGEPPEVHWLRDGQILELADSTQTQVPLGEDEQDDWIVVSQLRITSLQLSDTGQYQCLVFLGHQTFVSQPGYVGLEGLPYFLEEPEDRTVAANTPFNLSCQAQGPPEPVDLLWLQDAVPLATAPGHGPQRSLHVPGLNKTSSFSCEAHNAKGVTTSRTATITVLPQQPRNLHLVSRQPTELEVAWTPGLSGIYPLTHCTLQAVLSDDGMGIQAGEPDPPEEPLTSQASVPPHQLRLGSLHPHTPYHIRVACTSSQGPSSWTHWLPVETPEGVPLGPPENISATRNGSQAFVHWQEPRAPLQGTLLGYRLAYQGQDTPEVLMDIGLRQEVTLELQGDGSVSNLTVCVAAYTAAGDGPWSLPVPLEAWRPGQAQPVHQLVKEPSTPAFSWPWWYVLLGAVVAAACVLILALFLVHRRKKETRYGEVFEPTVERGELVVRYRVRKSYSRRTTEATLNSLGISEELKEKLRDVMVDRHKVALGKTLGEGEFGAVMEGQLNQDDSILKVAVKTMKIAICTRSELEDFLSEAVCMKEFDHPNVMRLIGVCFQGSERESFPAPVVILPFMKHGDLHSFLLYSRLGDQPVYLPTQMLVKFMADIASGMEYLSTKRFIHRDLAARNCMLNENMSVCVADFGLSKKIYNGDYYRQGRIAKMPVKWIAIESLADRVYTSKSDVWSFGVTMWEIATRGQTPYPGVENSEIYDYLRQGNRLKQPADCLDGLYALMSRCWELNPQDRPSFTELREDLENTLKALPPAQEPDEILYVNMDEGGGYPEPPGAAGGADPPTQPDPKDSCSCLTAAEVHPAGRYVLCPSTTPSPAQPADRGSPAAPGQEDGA

Phosphatidylinositol 5-phosphate 4-kinase type-2 gamma (Homo sapiens), sequence (Q8TBX8 whole entry, the tested form may be a part): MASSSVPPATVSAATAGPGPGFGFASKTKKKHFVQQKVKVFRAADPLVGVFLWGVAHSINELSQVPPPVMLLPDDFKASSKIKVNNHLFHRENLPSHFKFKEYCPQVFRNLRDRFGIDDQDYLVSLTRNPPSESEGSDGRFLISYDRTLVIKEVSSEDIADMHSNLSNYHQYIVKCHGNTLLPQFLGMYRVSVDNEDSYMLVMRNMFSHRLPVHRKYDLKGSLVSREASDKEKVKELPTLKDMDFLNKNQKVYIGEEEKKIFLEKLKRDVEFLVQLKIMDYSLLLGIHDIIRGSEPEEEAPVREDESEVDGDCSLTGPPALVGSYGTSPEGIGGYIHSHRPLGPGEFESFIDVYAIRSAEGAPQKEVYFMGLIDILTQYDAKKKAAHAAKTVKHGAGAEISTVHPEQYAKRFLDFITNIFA

Compound: C=CC(=O)Nc1ccccc1Nc1nc(Nc2ccc(N3CCN(C)CC3)cc2)ncc1C(=O)Nc1c(C)cccc1Cl
- Activity [1]: 100%
- Activity [2]: 100%
- Activity [3]: 100%
- Activity [4]: 100%
- Activity [5]: 81%
- Activity [6]: 100%
- Activity [7]: 71%
- Activity [8]: 83%
- Activity [9]: 100%
- Activity [10]: 100%
- Activity [11]: 100%
- Activity [12]: 100%
- Activity [13]: 100%
- Activity [14]: 100%
- Activity [15]: 55%
- Activity [16]: 0.1%
- Activity [17]: 100%
- Activity [18]: 100%
- Activity [19]: 68%
- Activity [20]: 64%
- Activity [21]: 100%

Reference: ChEMBL document CHEMBL4354843, “Structure-Based Design of a Potent and Selective Covalent Inhibitor for SRC Kinase That Targets a P-Loop Cysteine” (J Med Chem, 2020)
